HKDC1 inh: HKDC1 hexokinase inhibitors, primary screen, biochemical, fluorescence, uHTS; Q2TB90; recombinant HKDC1, G6PDH/diaphorase resazurin coupled fluorescence; inhibition, % at 20 µM; 340,000 compounds, 0.16% hits; AID 493160, 2011;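 active = inhibition above about 35% when tested at 20 µM, limit read from the data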;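 also: plate controls were DMSO wells with enzyme for no effect and DMSO wells lacking enzyme for full effect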
Target sequence (Q2TB90 whole entry, looked up): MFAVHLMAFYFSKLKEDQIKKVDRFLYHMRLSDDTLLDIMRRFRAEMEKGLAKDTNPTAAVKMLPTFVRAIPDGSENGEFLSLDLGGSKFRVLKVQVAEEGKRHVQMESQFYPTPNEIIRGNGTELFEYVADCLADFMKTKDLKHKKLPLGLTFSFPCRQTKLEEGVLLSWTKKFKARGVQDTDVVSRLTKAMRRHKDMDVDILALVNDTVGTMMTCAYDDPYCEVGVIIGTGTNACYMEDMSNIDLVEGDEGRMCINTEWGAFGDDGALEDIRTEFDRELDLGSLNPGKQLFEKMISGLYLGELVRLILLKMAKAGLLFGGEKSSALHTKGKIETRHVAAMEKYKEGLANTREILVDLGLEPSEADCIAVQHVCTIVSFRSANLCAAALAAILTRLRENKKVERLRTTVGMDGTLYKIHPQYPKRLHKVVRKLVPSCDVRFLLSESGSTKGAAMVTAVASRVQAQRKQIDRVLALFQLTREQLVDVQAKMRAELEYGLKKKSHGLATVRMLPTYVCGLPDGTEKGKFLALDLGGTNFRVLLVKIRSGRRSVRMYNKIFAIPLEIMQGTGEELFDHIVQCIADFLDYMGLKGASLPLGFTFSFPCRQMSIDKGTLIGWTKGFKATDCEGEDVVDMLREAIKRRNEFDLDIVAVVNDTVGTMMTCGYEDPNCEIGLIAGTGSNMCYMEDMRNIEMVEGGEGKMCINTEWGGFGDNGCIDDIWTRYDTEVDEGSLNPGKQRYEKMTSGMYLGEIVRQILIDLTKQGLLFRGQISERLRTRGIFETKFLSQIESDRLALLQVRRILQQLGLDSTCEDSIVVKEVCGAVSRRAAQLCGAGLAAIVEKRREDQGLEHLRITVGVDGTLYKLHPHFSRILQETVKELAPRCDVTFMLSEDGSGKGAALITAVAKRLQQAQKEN
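Assay system: recombinant HKDC1 hexokinase; detection: coupled resazurin fluorescence, excitation 525 nm, emission 613 nm; benchmarks: DMSO-plus-enzyme-mix negative control, buffer-substituted positive control; compound dosing: single 20 µM dose; schedule: 90 min at room temperature in dark; also added: glucose plus 1 mM ATP as hexokinase substrates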
DNMT1 inh: human DNMT1 methyltransferase inhibitors, primary screen, biochemical, molecular beacon, fluorescence, HinP1I cleavage, uHTS; DNA (cytosine-5)-methyltransferase 1 (Homo sapiens), P26358; inhibition (reported as % activation of signal), % at 10 µM; 360,000 compounds, 0.83% hits; AID 588458, 2011; in the data active = inhibition above about 50%
SUMO1-SIM PPI: modulators of SUMO1 protein-protein interactions, primary screen, biochemical, uHTS | Small ubiquitin-related modifier 1 (Homo sapiens), P63165 | SUMO1 binding to a labelled peptide, TR-FRET, 1 h | inhibition, % at 20 µM | 360,000 compounds, 0.33% hits; in the data active = inhibition above about 37%
LMPTP block: LMPTP phosphatase inhibitors, primary screen, biochemical, fluorescence intensity, uHTS | Low molecular weight phosphotyrosine protein phosphatase (Homo sapiens), P24666 | recombinant LMPTP-A, OMFP fluorogenic substrate | inhibition, % at 20 µM | 360,000 compounds, 0.22% hits | AID 651560, 2012;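 active = compounds that cut the enzyme signal by at least half of the control window in the single-dose screen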;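 also: plate controls were DMSO wells with enzyme plus substrate for no effect and substrate without enzyme for full effect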
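Assay system: LMPTP-A, protein tyrosine phosphatase of low molecular weight / Medium: pH 6.0 Bis-Tris buffer with DTT and Triton X-100 / Schedule: 50 min enzyme reaction at room temperature, protected from light / Measured by: endpoint fluorescence intensity from OMFP dephosphorylation / Read-out basis: % inhibition relative to no-enzyme and uninhibited control wells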
STEP inh: STEP phosphatase inhibitors, primary screen, biochemical, fluorescence intensity, uHTS. inhibition, % at 20 µM. AID 588621, 2011. recombinant STEP, OMFP fluorogenic substrate. 360,000 compounds, 0.25% hits;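 active = inhibition at 20 µM, scaled per plate between control wells, above about 37%, limit read from the data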;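 also: 0% = DMSO with enzyme and substrate and 100% = substrate only without enzyme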
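System: STEP phosphatase, cell-free reaction; Buffer or medium: Bis-Tris pH 6.0 buffer with DTT, detergent; Incubation: 20 min at room temperature, dark; Measured by: fluorescence, 480/540 nm.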
Scp1 inh: Scp-1 phosphatase inhibitors, primary screen, biochemical, colorimetric, uHTS; Carboxy-terminal domain RNA polymerase II polypeptide A small phosphatase 1 (Homo …; Recombinant Scp1, phosphopeptide, malachite green phosphate absorbance; inhibition, % at 20 µM; 340,000 compounds, 0.88% hits;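 active = inhibition above about 50% at 20 µM, limit read from the data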;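 also: plate controls were DMSO wells with enzyme for no effect and wells lacking enzyme for full effect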
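Test system: SCP-1 phosphatase catalytic domain, residues 76-261; measured by: colorimetric phosphate reagent with accelerator and stabiliser, absorbance at 630 nm; timing: enzyme reaction 45 min at room temperature, colour 5 min, stabilisation 30 min; also added: Phosphorylated 17-residue peptide substrate; compound dosing: one concentration, 20 µM, with 1.0% DMSO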
STEP inh conf: STEP phosphatase inhibitor hit confirmation, biochemical, fluorescence intensity, single concentration. inhibition, % at 20 µM. recombinant STEP, OMFP fluorogenic substrate. shares compounds with STEP inh. AID 623866, 2012. 520 compounds, 32% hits; call rule not given here;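 also: 0% = enzyme with substrate plus DMSO and 100% = substrate without enzyme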
Active calls of the source: *; · = not tested or not shown. Rows were chosen to be rich in hits. Some 1.8% of all compounds tested hit in one or more screens of this group.

SMILES	HKDC1 inh	DNMT1 inh	SUMO1-SIM PPI	LMPTP block	STEP inh	Scp1 inh	STEP inh conf
COc1cc(Cl)cc(/C=N\NC(=O)c2ccc3c(c2)OCO3)c1O	·	3.0	23.7	21.5	51.6*	·	84.0*
Cc1cc(C)c(NC(=S)NCC2CCN(C(C)c3ccccc3)C2)c(C)c1 (centres undefined)	-9.2	-4.6	0.8	0.9	95.4*	-7.9	82.7*
COC(=O)CCC(=O)OC1(C)C(=O)C2=CN(Cc3ccc(OC)cc3)C(c3ccc(OC)cc3)=CC2=C(Br)C1=O (centres undefined)	32.2	-7.6	-14.9	4.4	5.6	-8.2	·
Cc1noc(NS(=O)(=O)c2ccc(N/C=C\C(=O)c3ccc(Br)cc3)cc2)c1C	-3.5	-3.3	-3.5	0.7	4.0	-7.0	·
Cc1cc([N+](=O)[O-])ccc1NC(=O)Cc1ccc(F)cc1	0.7	-0.7	-10.3	-1.2	117.4*	-5.5	1.3
CCN1CCN(C(=S)c2ccc(OCC(=O)NCc3ccccc3)cc2)CC1	-2.5	-2.5	1.7	-2.2	64.5*	-5.5	25.4*
O=C(Cn1cc(COc2ccc(Br)cc2)nn1)c1ccc(O)cc1	0.9	-3.2	-2.8	0.7	2.1	0.8	·
CC1(C)O[C@@H](CC(=O)O)[C@]23CO[C@H](C(=O)[C@]4(C)C2CC[C@@]2(C)[C@H](c5ccoc5)OC(=O)C5O[C@]524)[C@@H]13 (some centres undefined)	-7.5	-2.9	-0.1	-0.2	1.4	-8.1	·
Cc1ccc2[nH]c3ccccc3c(=O)c2c1	-1.8	10.5	-22.7	0.5	5.4	-9.1	·
COc1ccc(-c2csc3nc(-c4cccnc4)nc(N4CCC(C(N)=O)CC4)c23)cc1OC	0.4	-19.5	-8.6	0.7	49.8*	0.5	28.9
CCCCNC(=O)c1cccc(C(=O)NCCCC)c1	-9.6	1.2	3.0	-1.4	95.9*	-8.4	4.8
COc1ccc(CN(C)c2ccc(S(=O)(=O)N3CCN(C)CC3)cc2[N+](=O)[O-])cc1OC	0.0	-1.4	-27.4	0.7	1.6	-3.9	·
CN(C)c1ncnc2c1ncn2[C@H]1CN(Cc2ccc3c(c2)OCO3)C[C@@H](CO)O1	·	2.4	-6.6	-2.5	3.9	·	·
CC(NC(=O)c1cc2c(=O)n(C)c3ccccc3c2n1C)c1ccc2c(c1)OCCO2 (centres undefined)	-1.9	-0.8	-18.8	2.8	1.6	3.4	·
COc1cccc(C(=O)/C=C/Nc2ccc(S(=O)(=O)Nc3onc(C)c3C)cc2)c1	-1.7	-3.8	3.3	3.0	43.2*	-1.8	6.5
COc1ccc(NC(=S)N(CCC(C)C)C2CCN(C(C)C)CC2)cc1Cl	-3.8	1.6	0.9	1.7	97.6*	-5.7	79.0*
CCOc1cc(/C=C(\C#N)C(=O)Nc2ccccc2C(=O)O)ccc1OC(=O)c1ccc(C)cc1	14.3	32.0	3.4	0.3	58.3*	40.6	4.2
COc1ccc(NC(=S)NCCN2CCC(C)CC2)cc1Cl	4.0	-42.5	-1.2	-1.0	90.0*	-4.1	79.2*
CCOc1ccc(NC(=O)CN(C)C(=O)c2cc(-c3ccco3)nc3ccccc23)cc1OCC	-5.9	-0.8	-5.4	1.6	1.1	-4.9	·
Cc1cc([N+](=O)[O-])c2[nH]c(C(=O)N/N=C/c3ccccc3C(=O)O)c(-c3ccccc3)c2c1	0.7	0.6	4.8	0.4	73.3*	2.4	23.5
C[C@@H]1CN([C@@H](C)CO)C(=O)CCCn2nncc2CO[C@H]1CN(C)C(=O)OCc1ccccc1	·	2.9	6.6	-2.4	2.5	·	·
CCNC(=O)C1(C)CCN(C(=O)c2ccccc2F)C1 (centres undefined)	·	2.2	6.0	-1.3	0.0	·	·
S=C(NCCCN1CCOCC1)Nc1ccc(Cl)cc1Cl	-1.0	0.7	-2.3	-8.1	42.4*	-12.9	9.4
Cc1nn(C)cc1/C=N/NC(=S)Nc1ccccc1	-20.9	-2.0	0.8	0.9	75.8*	-7.3	49.8*
O=C1NC(=O)C(c2ccccc2)(c2ccc(O)cc2)N1 (centres undefined)	-2.5	3.0	-2.1	-0.8	1.7	-3.6	·
SMILES	HKDC1 inh	DNMT1 inh	SUMO1-SIM PPI	LMPTP block	STEP inh	Scp1 inh	STEP inh conf
Cn1c(SCC(=O)N2CCCC2)nc2cccnc21	-10.5	2.0	0.3	0.6	51.7*	-6.0	1.2
Cc1ccc(N(CC(=O)N/N=C/c2cccs2)S(C)(=O)=O)cc1	-5.3	-2.5	-3.8	0.1	121.4*	-1.4	-6.6
C=CCSC1=N/C(=C\c2sccc2C)C(=O)S1	0.5	1.5	-2.9	1.9	-2.1	-9.2	·
O=C(COc1ccc(/C=N/NC(=O)c2ccncc2)cc1)Nc1ccc([N+](=O)[O-])cc1	-5.2	-1.6	42.1*	9.2	80.3*	-2.8	84.1*
CCCCC(=O)N(C)c1c(CC)nc2c(OCc3ccc(C(F)(F)F)cc3)cccn12	·	-1.9	20.0	2.6	4.8	·	·
COc1ccccc1NS(=O)(=O)c1cc(NC(=O)c2sccc2C)ccc1N1CCCC1	-0.2	-6.6	2.6	4.0	97.8*	-6.9	93.4*
C=CCC[C@@H](CCCCC)OC(=O)/C=C/[C@H](O)[C@@H](O)C[C@H](O)CC=C	·	·	6.6	0.0	·	·	·
O=S(=O)(c1ccccc1)N1CCN(C(=S)NCCCN2CCOCC2)CC1	-2.6	1.7	0.7	-3.5	48.7*	4.8	14.1
CC1(C(=O)Nc2ccc(Cl)c(Cl)c2)CCN1CCc1ccccc1 (centres undefined)	·	7.6	6.1	4.0	0.6	·	·
COC(=O)c1ccccc1CSc1nsc(/C=C/N(C)C)c1C#N	2.5	-22.8	-4.6	4.1	85.7*	-10.1	102.9*
O=C(Nc1cccc2c(=O)[nH][nH]c(=O)c12)c1ccc([N+](=O)[O-])cc1	·	29.7	6.2	20.8	56.7*	·	47.0*
COc1ccc(/C=C/C(=O)NCC(=O)N/N=C(/CCC(=O)O)c2ccccc2)cc1	-4.1	1.2	-7.3	-0.5	-2.7	-2.5	·
CN(C)/C=C1\C(=O)N(c2ccc([N+](=O)[O-])cc2)N=C1c1ccccc1	2.5	-7.4	9.7	-1.0	2.1	1.1	·
C/C(=N\NC(=O)c1ccc(OC2OCCOC2Oc2ccc(C(=O)N/N=C(\C)c3ccncc3)cc2)cc1)c1ccncc1 (centres undefined)	24.3	33.7	78.3*	66.2*	45.0*	13.8	-4.6
O=C(NCc1ccccc1)[C@]1(C(F)(F)F)C[C@H](CCc2ccccc2)CCCO1	-4.2	5.4	-1.5	1.8	-1.1	-2.7	·

Screening data from PubChem BioAssay.
